SMARCA2 activ = increases SMARCA2 function in MMTV reporter cells. MG213 cells, MMTV-luciferase reporter, dexamethasone, overnight. activation, % at 9.1 µM. actives 1% (n = 370,000). AID 652017; in the data active = activation above about 7.8%
esBAF inh = SWI/SNF esBAF complex inhibition | mouse ES cells, Bmi1-luciferase knock-in reporter, 24 h; 100% = twice the neutral-well signal | reporter increase, % at 12.5 µM | actives 2% (n = 350,000) | AID 602393; in the data active = activation above about 40%;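 also: a rise in the Bmi1 reporter signal indicates esBAF inhibition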
ASAP1 GAP inh = ASAP1 ArfGAP inhibition; Q9ULH1; ASAP1-stimulated ARF1 GTP hydrolysis, GDP FP detection; inhibition, % at 16.5 µM; actives 0.19% (n = 360,000); AID 624377; in the data active = inhibition above about 25%
Target sequence (Q9ULH1 325-724 limits assumed): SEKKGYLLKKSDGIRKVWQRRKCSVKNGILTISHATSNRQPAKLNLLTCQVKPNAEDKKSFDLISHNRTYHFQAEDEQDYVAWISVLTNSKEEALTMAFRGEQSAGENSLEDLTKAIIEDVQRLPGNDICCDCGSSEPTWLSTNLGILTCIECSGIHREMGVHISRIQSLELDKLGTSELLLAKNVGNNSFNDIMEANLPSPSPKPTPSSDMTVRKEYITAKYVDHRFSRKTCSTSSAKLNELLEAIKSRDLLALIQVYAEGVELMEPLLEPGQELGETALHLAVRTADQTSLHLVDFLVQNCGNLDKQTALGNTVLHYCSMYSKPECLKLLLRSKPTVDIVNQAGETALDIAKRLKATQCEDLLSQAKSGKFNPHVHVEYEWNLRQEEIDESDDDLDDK
ARFGAP1 inh = rat ARFGAP1 inhibition; Arfgap1-stimulated ARF1 GTP hydrolysis, GDP FP detection; inhibition, % at 16.5 µM; actives 0.26% (n = 360,000);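 active = inhibition above a per-plate limit, mean inhibition of low control wells plus 3 SD, cut at about 25% in these data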
Target sequence (Q62848 1-136 limits assumed): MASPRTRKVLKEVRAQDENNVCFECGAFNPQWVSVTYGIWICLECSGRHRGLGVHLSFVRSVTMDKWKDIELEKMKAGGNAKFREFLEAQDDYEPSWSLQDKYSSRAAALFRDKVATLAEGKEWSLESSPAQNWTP
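Assay system: purified rat His6-Arfgap1 residues 1-136 (GAP domain); Reagent: human Δ17 ARF1 bound to GTP; Dosing: 16.5 µM single point, 1.26% DMSO; Times: GTP hydrolysis reaction 2 h at 25 °C; Signal: FP, GDP Alexa 633 tracer displaced from anti-GDP antibody, 620/688 nm; Measure: % inhibition from polarization.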
A number is an active result; – = inactive; ? = inconclusive; · = not tested or not shown. Compounds with a hit are over-represented: about 2.6% of the library has one in this group of screens.

SMILES	SMARCA2 activ	esBAF inh	ASAP1 GAP inh	ARFGAP1 inh
C[C@@H]1CN([C@H](C)CO)C(=O)c2cc(NC(=O)Cc3ccccc3)ccc2O[C@@H](C)CCCCO[C@H]1CN(C)S(=O)(=O)c1cccs1	·	–	·	·
Cc1ccc(NC(=O)CSc2nccn2Cc2ccco2)cc1	–	55.9	–	–
Cc1noc(C)c1NC(=O)Nc1ccc2c(c1)C(=O)N([C@H](C)CO)C[C@@H](C)[C@@H](CN(C)S(=O)(=O)c1cccs1)O2	·	–	·	·
S=c1[nH]nc(-c2ccc(Cl)cc2Cl)n1Cc1ccccc1	–	·	–	–
c1cc(-c2cc3nc(NCC4CC4)ccn3n2)ccc1OCCN1CCOCC1	–	46	–	–
CN1C[C@H]2[C@@H](c3ccccc31)[C@H](CO)N2Cc1ccccc1F	·	–	·	·
COc1ccc(C(=O)COC(=O)c2ccccc2O)c(OC)c1	–	76	–	–
COc1ccccc1NC(=O)N[C@H]1C=C[C@H](CC(=O)N[C@H](C)c2ccccc2)O[C@H]1CO	·	–	·	·
CC1CCN(c2nc3ccc(C(=O)O)cc3s2)CC1	–	–	–	–
O=C(COC(=O)c1cccc(Cl)c1Cl)NC1CCCC1	–	–	–	–
CCCc1cc(C(=O)Nc2cccc(Cl)c2)no1	–	54	–	–
CCC(=O)Nc1ccc2c(c1)C(=O)N(C)C[C@@H](OC)[C@@H](C)CN(C(=O)C1CC1)[C@H](C)CO2	·	–	·	·
O=S(=O)(Nc1cccc(-c2ccc(N3CCCCCC3)nn2)c1)c1ccc(C(F)(F)F)cc1	–	55.7	–	–
Clc1ccc(-c2nnc(-c3cccnc3)o2)cc1	–	46.9	–	–
COc1ccc(NC(=O)C/C(C)=N/NC(=O)C(=O)NC(C)C)c(OC)c1	7.9	·	–	–
CN1CCN(C(=O)C[C@H]2CC[C@H](NC(=O)Cc3ccccn3)[C@@H](CO)O2)CC1	·	–	·	·
COc1cc(/C=N/OCC(=O)NC2CCCCC2C)ccc1OCc1ccc(Cl)cc1 (configuration not stated)	–	98	–	–
Cn1c(=NN=Cc2ccccc2OCCO)sc2ccccc21	–	56	–	–
CCC(c1ccccc1)c1nc(-c2ccccn2)no1 (configuration not stated)	–	47	–	–
Cn1cccc1-c1nc2ccc([N+](=O)[O-])cc2[nH]1	–	?	–	–
Cc1ccc2c(c1)c(C)c(C)n2CC(O)Cn1nnc2ccccc21 (configuration not stated)	–	63	–	–
CCCCCc1ccc(-c2cn(Cc3ccc(C(=O)c4ccccc4)cc3)nn2)cc1	–	53	–	–
O=C(Nc1nc2c(s1)CCc1ccccc1-2)c1ccco1	–	62	–	–
O=c1c2ccccc2cnn1CCOc1cccc(Br)c1	–	49	–	–
CC(C)C(=O)Nc1cccc(NC(=S)NC(=O)c2ccc3c(c2)OCO3)c1	–	62	–	–
SMILES	SMARCA2 activ	esBAF inh	ASAP1 GAP inh	ARFGAP1 inh
O=c1c2ccccc2nc(/C=C/c2ccc(Br)cc2)n1CCO	–	·	–	–
COc1ccc(-c2csc(Nc3ccccn3)n2)cc1OC	–	73.5	–	–
C/C(=N\OC(=O)NC(C)C)c1sc(-c2ccccc2)nc1C	–	63.5	–	–
NC(=O)c1ccc(NC(=O)Nc2ccc3c(c2)OCO3)cc1	–	–	–	–
CCCS(=O)(=O)c1c(S(=O)(=O)CCC)c2ccc(C(N)=O)cn2c1C(=O)c1ccc(F)cc1	–	–	–	–
COc1ccc(C2C(C(=O)O)CCC(=O)N2c2ccc(OC)cc2)cc1 (configuration not stated)	–	–	–	–
NC(=O)c1cc(Cc2ccccc2)sc1NC(=O)c1ccco1	–	85	–	–
C[C@@H]1CN([C@H](C)CO)C(=O)Cc2cc(NC(=O)Cc3cn(C)c4ccccc34)ccc2O[C@H]1CN(C)CC1CCCCC1	·	–	·	·
CO/N=C/C(C#N)=C/c1ccc(OC)cc1	–	88	–	–
C[C@@H]1CN([C@H](C)CO)C(=O)c2cc(C#CCN(C)C)cnc2O[C@@H]1CN(C)Cc1cccc(F)c1	·	–	·	·
Clc1cccc(CNc2ccn3nc(-c4ccc(OCCN5CCOCC5)cc4)cc3n2)c1	–	–	–	–
CC(=O)Nc1ccc2c(c1)C(=Nc1ccccc1)c1ccccc1-2	–	–	–	–
COc1cc(/C=C2/SC(=O)NC2=O)ccc1Oc1ccc([N+](=O)[O-])cc1[N+](=O)[O-]	–	·	–	–
Cc1cc2oc(C(=O)Nc3cccnc3)c(C)c2cc1C	–	77.8	–	–
C[C@H]1CN([C@@H](C)CO)S(=O)(=O)c2ccc(C#CC3CC3)cc2O[C@@H]1CN(C)C(=O)CC1CC1	·	–	·	·
Cc1ccc(-c2noc(C3CCCN(C(=O)c4ccccc4Br)C3)n2)cc1 (configuration not stated)	–	51.4	–	–
Cn1ccs/c1=N\C(=O)Nc1ccccc1	–	56	–	–
COCC#Cc1ccc2c(c1)O[C@@H](CN(C)C)[C@H](C)CN([C@@H](C)CO)S2(=O)=O	·	–	·	·
COc1ccccc1NC(=O)N[C@H]1CC[C@@H](CCNS(=O)(=O)c2ccccc2)O[C@H]1CO	·	–	·	·
CCOC(=O)c1ccc(NC(=O)c2cccc(C)c2[N+](=O)[O-])cc1	–	·	–	–
Cc1c(/C(O)=C2\C(=O)C(=O)N(CCN(C)C)C2c2ccco2)cnn1-c1ccccc1 (configuration not stated)	–	–	–	–
O=C(Nc1ccc(F)cc1)/C(Cl)=C/c1ccccc1	–	48	–	–
CCN(CC)S(=O)(=O)c1cccc(C(=O)Nc2ccc3c(c2)OCO3)c1	–	·	–	–
CCc1ccc(CNc2ccc3c(c2)ncn3CC)cc1	–	75.2	–	–
c1ccc(-c2noc(C34CC5CC(CC(C5)C3)C4)n2)nc1	–	53	–	–
SMILES	SMARCA2 activ	esBAF inh	ASAP1 GAP inh	ARFGAP1 inh
CCCNC(=O)Nc1ccc2c(c1)C(=O)N(C)C[C@@H](OC)[C@H](C)CN(Cc1ccccc1)[C@@H](C)CO2	·	–	·	·
C[C@H]1CN([C@@H](C)CO)C(=O)c2cccc(NC(=O)C3CC3)c2O[C@@H]1CN(C)Cc1ccc(C(=O)O)cc1	·	–	·	·
C[C@@H]1CN([C@H](C)CO)S(=O)(=O)c2ccc(C#CC3CC3)cc2O[C@@H]1CN(C)C(=O)CN(C)C	·	–	·	·
Cc1ccc(S(=O)(=O)Nc2ccc3c(c2)CC(=O)N([C@@H](C)CO)C[C@H](C)[C@@H](CN(C)S(=O)(=O)c2c(C)noc2C)O3)cc1	·	–	·	·
Cc1cccc(OCC(=O)OCC(=O)Nc2sccc2C(N)=O)c1	–	–	–	–
Nc1c(C(=O)NC2CCCC2)sc2nc(-c3cccs3)ccc12	–	·	–	–
O=C(CSc1nnc(CNC(=O)C23CC4CC(CC(C4)C2)C3)n1-c1ccccc1)Nc1ccc(F)cc1	–	·	–	–
CNc1nc(-c2ccc3c(c2)CCN3C(=O)c2ccc(F)cc2)cs1	–	51.7	–	–
